Data set [1] deals with Transient receptor potential cation channel subfamily M member 6 (Homo sapiens) (UniProt Q9BX84). The data set is described as follows: Binding affinity to wild-type human partial length TRPM6 (Q1723 to I1998 residues) expressed in mammalian expression system assessed as residual binding level at 1 uM by Kinomescan method relative to control.
In data set [2] the target is Activin receptor type-1B (Homo sapiens) (UniProt P36896). The data set is described as follows: Binding affinity to wild-type human ACVR1B (S187 to I505 residues) expressed in bacterial expression system assessed as residual binding level at 1 uM by Kinomescan method relative to control.
The target of data set [3] is Myosin-IIIb (Homo sapiens) (UniProt Q8WXR4). The data set is described as follows: Binding affinity to wild-type human partial length MYO3B (M1 to D357 residues) expressed in bacterial expression system assessed as residual binding level at 1 uM by Kinomescan method relative to control.
Data set [4] has as its target Ephrin type-A receptor 6 (Homo sapiens) (UniProt Q9UF33). Kind of data set: Binding affinity to wild-type human partial length EPHA6 (Y700 to E1046 residues) expressed in bacterial expression system assessed as residual binding level at 1 uM by Kinomescan method relative to control.
In data set [5] the target is Cyclin-dependent kinase 13 (Homo sapiens) (UniProt Q14004). Kind of data set: Binding affinity to wild-type human partial length CDC2L5 (H675 to S1054 residues) expressed in mammalian expression system assessed as residual binding level at 1 uM by Kinomescan method relative to control.
Data set [6] has as its target Serine/threonine-protein kinase DCLK1 (Homo sapiens) (UniProt O15075). Kind of data set: Binding affinity to wild-type human partial length DCAMKL1 (L270 to A662 residues) expressed in mammalian expression system assessed as residual binding level at 1 uM by Kinomescan method relative to control.
Data set [7] concerns the target Serine/threonine-protein kinase LATS1 (Homo sapiens) (UniProt O95835). Kind of data set: Binding affinity to wild-type human partial length LATS1 (Q678 to V1130 residues) expressed in bacterial expression system assessed as residual binding level at 1 uM by Kinomescan method relative to control.
The target in data set [8] is Tyrosine-protein kinase Fgr (Homo sapiens) (UniProt P09769). The data set is described as follows: Binding affinity to wild-type human partial length FGR (L233 to T529 residues) expressed in bacterial expression system assessed as residual binding level at 1 uM by Kinomescan method relative to control.
Tyrosine-protein kinase Fgr (Homo sapiens), sequence (P09769 2-529 limits assumed): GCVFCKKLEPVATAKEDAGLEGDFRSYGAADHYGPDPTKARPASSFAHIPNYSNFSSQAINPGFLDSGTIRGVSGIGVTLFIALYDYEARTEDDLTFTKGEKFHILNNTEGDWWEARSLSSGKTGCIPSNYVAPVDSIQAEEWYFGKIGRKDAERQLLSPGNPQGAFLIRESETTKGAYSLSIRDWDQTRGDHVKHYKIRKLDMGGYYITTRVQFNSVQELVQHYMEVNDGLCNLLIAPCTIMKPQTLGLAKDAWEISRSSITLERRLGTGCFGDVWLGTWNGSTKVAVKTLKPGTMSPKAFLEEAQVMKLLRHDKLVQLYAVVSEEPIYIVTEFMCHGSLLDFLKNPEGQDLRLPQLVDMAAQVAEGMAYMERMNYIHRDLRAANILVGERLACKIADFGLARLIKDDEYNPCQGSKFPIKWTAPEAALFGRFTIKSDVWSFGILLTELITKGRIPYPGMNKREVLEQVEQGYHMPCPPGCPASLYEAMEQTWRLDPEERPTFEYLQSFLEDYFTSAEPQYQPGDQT
Data set [9] deals with Vascular endothelial growth factor receptor 2 (Homo sapiens) (UniProt P35968). The data set is described as follows: Binding affinity to wild-type human partial length VEGFR2 (R787 to P1253 residues) expressed in mammalian expression system assessed as residual binding level at 1 uM by Kinomescan method relative to control.
Data set [10] deals with Tyrosine-protein kinase CSK (Homo sapiens) (UniProt P41240). The data set is described as follows: Binding affinity to wild-type human full length CSK (M1 to L450 residues) expressed in bacterial expression system assessed as residual binding level at 1 uM by Kinomescan method relative to control.
Data set [11] addresses Rho-associated protein kinase 1 (Homo sapiens) (UniProt Q13464). The data set is described as follows: Binding affinity to wild-type human partial length ROCK1 (M1 to R415 residues) expressed in mammalian expression system assessed as residual binding level at 1 uM by Kinomescan method relative to control.
Data set [12] deals with Mitogen-activated protein kinase 7 (Homo sapiens) (UniProt Q13164). The data set is described as follows: Binding affinity to wild-type human partial length ERK5 (M1 to A409 residues) expressed in bacterial expression system assessed as residual binding level at 1 uM by Kinomescan method relative to control.
The target in data set [13] is Cyclin-dependent kinase 3 (Homo sapiens) (UniProt Q00526). The data set is described as follows: Binding affinity to wild-type human full length CDK3 (M1 to H305 residues) expressed in bacterial expression system assessed as residual binding level at 1 uM by Kinomescan method relative to control.
Data set [14] deals with Mitogen-activated protein kinase 14 (Homo sapiens) (UniProt Q16539). The data set is described as follows: Binding affinity to wild-type human full length p38-alpha (M1 to S360 residues) expressed in bacterial expression system assessed as residual binding level at 1 uM by Kinomescan method relative to control.
Mitogen-activated protein kinase 14 (Homo sapiens), sequence (Q16539 whole entry, the tested form may be a part): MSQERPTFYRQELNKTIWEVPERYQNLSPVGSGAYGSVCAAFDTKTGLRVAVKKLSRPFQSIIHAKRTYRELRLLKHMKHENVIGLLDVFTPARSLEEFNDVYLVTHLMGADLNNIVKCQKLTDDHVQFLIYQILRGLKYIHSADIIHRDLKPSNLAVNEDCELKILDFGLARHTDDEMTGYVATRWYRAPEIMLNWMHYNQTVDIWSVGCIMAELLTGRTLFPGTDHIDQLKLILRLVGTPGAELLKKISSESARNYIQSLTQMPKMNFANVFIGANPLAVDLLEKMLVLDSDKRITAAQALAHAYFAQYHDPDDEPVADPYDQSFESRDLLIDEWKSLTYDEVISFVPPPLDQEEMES
The target of data set [15] is Serine/threonine-protein kinase Nek10 (Homo sapiens) (UniProt Q6ZWH5). Kind of data set: Binding affinity to wild-type human partial length NEK10 (L488 to R809 residues) expressed in mammalian expression system assessed as residual binding level at 1 uM by Kinomescan method relative to control.
The target of data set [16] is NUAK family SNF1-like kinase 2 (Homo sapiens) (UniProt Q9H093). The data set is described as follows: Binding affinity to wild-type human partial length SNARK (P22 to A333 residues) expressed in mammalian expression system assessed as residual binding level at 1 uM by Kinomescan method relative to control.
In another data set the target is Activated CDC42 kinase 1 (Homo sapiens, UniProt Q07912). The data set is described as follows: Inhibition of recombinant GST-tagged human TNK2 catalytic/cytoplasmic domain (110 to 476 residues) expressed in baculovirus expression system by LanthaScreen assay.
Activated CDC42 kinase 1, sequence (Q07912 whole entry, the tested form may be a part): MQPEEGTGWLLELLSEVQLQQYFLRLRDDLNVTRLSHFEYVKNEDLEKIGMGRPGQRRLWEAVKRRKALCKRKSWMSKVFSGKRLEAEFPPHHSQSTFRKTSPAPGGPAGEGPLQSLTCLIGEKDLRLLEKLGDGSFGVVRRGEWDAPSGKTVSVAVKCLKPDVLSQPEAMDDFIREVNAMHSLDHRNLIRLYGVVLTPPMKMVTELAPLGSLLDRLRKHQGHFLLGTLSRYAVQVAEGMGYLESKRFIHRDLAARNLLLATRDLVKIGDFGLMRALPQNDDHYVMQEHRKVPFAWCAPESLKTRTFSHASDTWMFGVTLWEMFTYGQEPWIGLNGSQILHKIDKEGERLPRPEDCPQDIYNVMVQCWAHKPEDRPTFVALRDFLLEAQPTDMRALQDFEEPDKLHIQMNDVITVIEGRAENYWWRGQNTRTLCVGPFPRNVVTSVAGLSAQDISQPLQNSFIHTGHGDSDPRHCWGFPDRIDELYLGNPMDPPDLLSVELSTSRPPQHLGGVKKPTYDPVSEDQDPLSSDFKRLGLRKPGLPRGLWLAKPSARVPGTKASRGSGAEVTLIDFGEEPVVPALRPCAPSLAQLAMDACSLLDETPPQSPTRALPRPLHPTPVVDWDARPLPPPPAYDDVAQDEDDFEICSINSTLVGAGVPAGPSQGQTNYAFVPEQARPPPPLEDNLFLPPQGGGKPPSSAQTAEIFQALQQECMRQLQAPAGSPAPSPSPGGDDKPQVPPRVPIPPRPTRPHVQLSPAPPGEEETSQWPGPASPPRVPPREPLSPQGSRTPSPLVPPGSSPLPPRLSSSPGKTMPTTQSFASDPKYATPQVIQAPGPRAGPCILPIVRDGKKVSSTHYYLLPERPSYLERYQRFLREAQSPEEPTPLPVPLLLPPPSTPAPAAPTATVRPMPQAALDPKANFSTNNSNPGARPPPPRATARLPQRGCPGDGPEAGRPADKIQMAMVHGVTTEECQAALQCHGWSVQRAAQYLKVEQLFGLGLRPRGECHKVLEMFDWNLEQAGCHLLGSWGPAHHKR
Data set [17] in a line: Metabolic stability in dog liver microsomes assessed as parent compound remaining at 1 uM after 30 mins in presence of NADPH by LC/MS/MS analysis. It counts as ADME, Canis lupus familiaris, Microsome. The note with it: read-out: Stability. In short, it runs like this: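 Compound at 1 μM final with 0.5 mg/mL microsomal protein in 100 mM phosphate buffer pH 7.4 at 37 °C, started by adding an NADPH-regenerating system. Reactions were quenched with cold acetonitrile at 0 and 30 min and spun down. Supernatant was analysed by LC-MS/MS. The 0-min sample, quenched before NADPH addition, was set as 100%, and percent parent remaining came from peak areas.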

Data set [18] addresses Macrophage colony-stimulating factor 1 receptor (Homo sapiens) (UniProt P07333). The data set is described as follows: Binding affinity to wild-type human partial length CSF1R (I564 to S939 residues) expressed in bacterial expression system assessed as residual binding level at 1 uM by Kinomescan method relative to control.
Data set [19] has as its target Serine/threonine-protein kinase SIK3 (Homo sapiens) (UniProt Q9Y2K2). Kind of data set: Binding affinity to wild-type human partial length QSK (A90 to L395 residues) expressed in mammalian expression system assessed as residual binding level at 1 uM by Kinomescan method relative to control.
For data set [20], the target named is Casein kinase I isoform delta (Homo sapiens) (UniProt P48730). The data set is described as follows: Binding affinity to wild-type human full length CSNK1D (M1 to K409 residues) expressed in bacterial expression system assessed as residual binding level at 1 uM by Kinomescan method relative to control.
Casein kinase I isoform delta (Homo sapiens), sequence (P48730 whole entry, looked up, the tested form may be a part, canonical isoform): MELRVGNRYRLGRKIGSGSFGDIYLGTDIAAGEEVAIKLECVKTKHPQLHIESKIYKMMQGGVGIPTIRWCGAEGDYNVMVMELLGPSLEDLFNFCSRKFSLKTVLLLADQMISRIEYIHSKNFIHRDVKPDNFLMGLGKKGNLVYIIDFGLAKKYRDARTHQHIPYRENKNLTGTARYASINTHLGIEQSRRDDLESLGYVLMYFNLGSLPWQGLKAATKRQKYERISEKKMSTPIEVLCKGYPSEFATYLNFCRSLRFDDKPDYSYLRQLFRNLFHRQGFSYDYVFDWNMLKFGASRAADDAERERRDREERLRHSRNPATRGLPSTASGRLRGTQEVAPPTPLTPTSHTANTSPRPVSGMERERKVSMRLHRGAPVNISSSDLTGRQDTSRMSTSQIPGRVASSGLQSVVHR
Data set [21] has as its target Homeodomain-interacting protein kinase 2 (Homo sapiens) (UniProt Q9H2X6). The data set is described as follows: Binding affinity to wild-type human partial length HIPK2 (M153 to S564 residues) expressed in mammalian expression system assessed as residual binding level at 1 uM by Kinomescan method relative to control.
For data set [22], the target named is Casein kinase I isoform gamma-1 (Homo sapiens) (UniProt Q9HCP0). Kind of data set: Binding affinity to wild-type human partial length CSNK1G1 (T15 to S353 residues) expressed in bacterial expression system assessed as residual binding level at 1 uM by Kinomescan method relative to control.
Casein kinase I isoform gamma-1 (Homo sapiens), sequence (Q9HCP0 whole entry, looked up, the tested form may be a part, canonical isoform): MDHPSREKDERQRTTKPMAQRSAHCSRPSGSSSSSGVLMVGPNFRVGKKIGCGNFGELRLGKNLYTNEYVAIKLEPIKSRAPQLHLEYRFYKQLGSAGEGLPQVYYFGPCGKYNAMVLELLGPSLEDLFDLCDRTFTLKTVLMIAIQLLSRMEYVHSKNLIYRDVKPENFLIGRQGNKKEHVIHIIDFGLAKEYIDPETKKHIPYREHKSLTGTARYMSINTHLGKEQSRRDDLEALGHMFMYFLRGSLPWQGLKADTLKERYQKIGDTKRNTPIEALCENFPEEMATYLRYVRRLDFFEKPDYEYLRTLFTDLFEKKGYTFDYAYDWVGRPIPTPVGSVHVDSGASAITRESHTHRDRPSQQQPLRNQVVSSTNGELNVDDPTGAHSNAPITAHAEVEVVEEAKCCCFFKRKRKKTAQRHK

Each structure is given as a SMILES string.

Serine/threonine-protein kinase LATS1 (Homo sapiens), sequence (O95835 whole entry, the tested form may be a part): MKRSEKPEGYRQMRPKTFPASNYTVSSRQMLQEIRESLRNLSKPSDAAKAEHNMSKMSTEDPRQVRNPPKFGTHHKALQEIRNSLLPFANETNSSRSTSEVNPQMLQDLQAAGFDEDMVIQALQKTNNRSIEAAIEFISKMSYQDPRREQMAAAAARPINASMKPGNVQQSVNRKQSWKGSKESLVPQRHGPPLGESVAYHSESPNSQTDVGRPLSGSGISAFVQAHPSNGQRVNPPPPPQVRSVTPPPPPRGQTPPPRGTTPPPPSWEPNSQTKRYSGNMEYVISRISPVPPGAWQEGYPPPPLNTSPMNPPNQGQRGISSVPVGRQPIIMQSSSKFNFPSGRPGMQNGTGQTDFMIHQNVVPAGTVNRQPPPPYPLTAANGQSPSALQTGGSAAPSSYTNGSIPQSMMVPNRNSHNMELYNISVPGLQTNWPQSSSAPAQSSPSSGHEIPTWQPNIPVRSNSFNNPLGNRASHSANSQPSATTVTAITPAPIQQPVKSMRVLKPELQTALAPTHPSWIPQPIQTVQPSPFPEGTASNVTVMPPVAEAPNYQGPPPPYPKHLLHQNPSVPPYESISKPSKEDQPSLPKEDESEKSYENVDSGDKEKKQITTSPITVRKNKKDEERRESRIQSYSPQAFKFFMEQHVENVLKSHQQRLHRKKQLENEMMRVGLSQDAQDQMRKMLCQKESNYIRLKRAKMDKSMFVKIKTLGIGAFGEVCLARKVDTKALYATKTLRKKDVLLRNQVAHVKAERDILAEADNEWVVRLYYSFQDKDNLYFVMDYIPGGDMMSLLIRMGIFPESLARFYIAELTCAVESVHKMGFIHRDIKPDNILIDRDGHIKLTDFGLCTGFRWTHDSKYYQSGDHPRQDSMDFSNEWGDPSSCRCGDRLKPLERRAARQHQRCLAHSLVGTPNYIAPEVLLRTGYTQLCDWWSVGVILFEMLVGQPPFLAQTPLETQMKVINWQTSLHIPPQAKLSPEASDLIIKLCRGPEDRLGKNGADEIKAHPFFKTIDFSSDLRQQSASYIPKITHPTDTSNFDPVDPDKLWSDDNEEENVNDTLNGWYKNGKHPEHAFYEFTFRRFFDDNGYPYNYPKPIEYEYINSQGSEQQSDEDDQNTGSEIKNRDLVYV
Macrophage colony-stimulating factor 1 receptor (Homo sapiens), sequence (P07333 whole entry, the tested form may be a part): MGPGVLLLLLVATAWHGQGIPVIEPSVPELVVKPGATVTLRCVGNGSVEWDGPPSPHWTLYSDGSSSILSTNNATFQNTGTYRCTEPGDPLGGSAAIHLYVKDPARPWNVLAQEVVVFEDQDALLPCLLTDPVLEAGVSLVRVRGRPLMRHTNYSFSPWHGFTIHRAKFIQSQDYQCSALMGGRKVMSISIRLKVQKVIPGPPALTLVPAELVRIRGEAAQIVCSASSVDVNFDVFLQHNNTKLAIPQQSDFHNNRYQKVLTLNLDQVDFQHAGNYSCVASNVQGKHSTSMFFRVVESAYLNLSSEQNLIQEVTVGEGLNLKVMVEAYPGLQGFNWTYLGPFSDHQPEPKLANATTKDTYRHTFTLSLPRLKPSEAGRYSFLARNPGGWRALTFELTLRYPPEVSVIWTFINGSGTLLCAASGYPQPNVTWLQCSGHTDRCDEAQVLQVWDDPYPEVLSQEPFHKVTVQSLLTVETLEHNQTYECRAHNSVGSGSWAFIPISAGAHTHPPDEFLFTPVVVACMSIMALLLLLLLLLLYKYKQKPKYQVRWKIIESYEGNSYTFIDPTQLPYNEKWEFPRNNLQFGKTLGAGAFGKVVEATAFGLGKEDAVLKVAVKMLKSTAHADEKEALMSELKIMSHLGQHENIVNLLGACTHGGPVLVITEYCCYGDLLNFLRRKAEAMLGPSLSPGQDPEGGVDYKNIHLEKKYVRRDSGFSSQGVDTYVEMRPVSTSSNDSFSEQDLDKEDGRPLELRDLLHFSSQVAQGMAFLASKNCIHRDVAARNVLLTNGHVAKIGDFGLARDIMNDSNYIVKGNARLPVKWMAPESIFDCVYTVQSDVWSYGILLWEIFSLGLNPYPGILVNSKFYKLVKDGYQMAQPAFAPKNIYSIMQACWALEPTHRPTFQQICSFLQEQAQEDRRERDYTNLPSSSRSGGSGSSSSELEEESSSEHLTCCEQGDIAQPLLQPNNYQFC

Take `C=CC(=O)Nc1cc(Nc2ncc(Cl)c(Nc3ccccc3S(=O)(=O)C(C)C)n2)c(OC)cc1N(C)CCN(C)C`: the Activity in [1] was 52%; in [2], 16%; in data set [3], 1.8%; in data set [4], 49%; in [5], 91%; in [6], 14%. Moreover, the Activity in data set [7] was 82%; in data set [8], 57%; in data set [9], 42%; in data set [10] it was 69%; in [11] it was 46%; in data set [12], 37%. Also, the Activity in data set [13] came to 94%; in data set [14], 92%; in [15], 28%; in data set [16], 1.2%; in data set [18], 26%; in data set [19] it was 61%. Besides, the Activity in data set [20] came to 82%; in data set [21], 94%; in [22], 74%. At Activated CDC42 kinase 1, the IC50 was 13 nM. The remaining at 0.5 h, 1 µM in data set [17] is 17%.

The values are drawn from ChEMBL document CHEMBL4382192, “Discovery of a potent dual ALK and EGFR T790M inhibitor” (Eur J Med Chem, 2017).
